Assay results published in ChEMBL document CHEMBL2203081 (Bioorg Med Chem Lett, 2012).

Columns and labels:
[1] = target: Serine/threonine-protein kinase 32B (Homo sapiens) (UniProt Q9NY57); assay: Inhibition of YANK2 assessed as residual activity at 10 uM relative to control
[2] = target: Death-associated protein kinase 1 (Homo sapiens) (UniProt P53355); assay: Inhibition of DAPK1 assessed as residual activity at 10 uM relative to control
Outline: (§1)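 Competition kinase-binding assay (KINOMEscan) across a non-redundant panel of 329 kinases beyond the radiometric panel; residual binding expressed relative to control.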

[3] = target: Cyclin-dependent kinase 5 (Homo sapiens) (UniProt Q00535); assay: Inhibition of CDK5 assessed as residual activity at 10 uM relative to control
[4] = target: Serine/threonine-protein kinase SIK1 (Homo sapiens) (UniProt P57059); assay: Inhibition of SIK assessed as residual activity at 10 uM relative to control
[5] = target: Serine/threonine-protein kinase 3 (Homo sapiens) (UniProt Q13188); assay: Inhibition of MST2 assessed as residual activity at 1 uM
[6] = target: Rho-associated protein kinase 2 (Homo sapiens) (UniProt O75116); assay: Inhibition of ROCK2 assessed as residual activity at 10 uM relative to control
[7] = target: BMP-2-inducible protein kinase (Homo sapiens) (UniProt Q9NSY1); assay: Inhibition of BIKE assessed as residual activity at 10 uM relative to control
[8] = target: T1, NUAK family SNF1-like kinase 1 (Homo sapiens) (UniProt O60285); assay: Inhibition of ARK5 assessed as residual activity at 10 uM relative to control
T1 sequence (whole entry): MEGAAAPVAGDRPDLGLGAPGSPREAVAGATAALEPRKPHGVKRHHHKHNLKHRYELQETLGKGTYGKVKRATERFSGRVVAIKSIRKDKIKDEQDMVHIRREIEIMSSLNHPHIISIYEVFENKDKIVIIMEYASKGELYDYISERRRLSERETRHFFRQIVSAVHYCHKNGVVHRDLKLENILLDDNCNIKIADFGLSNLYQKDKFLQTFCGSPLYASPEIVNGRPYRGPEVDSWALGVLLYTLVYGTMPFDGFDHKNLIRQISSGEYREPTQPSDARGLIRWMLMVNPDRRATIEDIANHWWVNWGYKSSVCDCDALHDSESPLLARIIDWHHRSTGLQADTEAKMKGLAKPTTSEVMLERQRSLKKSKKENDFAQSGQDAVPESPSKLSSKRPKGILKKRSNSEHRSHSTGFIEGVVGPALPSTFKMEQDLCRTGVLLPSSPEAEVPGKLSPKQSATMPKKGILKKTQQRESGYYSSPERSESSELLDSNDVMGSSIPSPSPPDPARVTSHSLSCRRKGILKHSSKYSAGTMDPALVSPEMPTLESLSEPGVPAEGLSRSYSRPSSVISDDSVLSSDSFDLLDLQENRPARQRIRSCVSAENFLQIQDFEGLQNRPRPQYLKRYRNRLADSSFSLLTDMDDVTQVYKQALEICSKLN

[9] = target: Phosphatidylinositol 4-phosphate 5-kinase type-1 alpha (Homo sapiens) (UniProt Q99755); assay: Inhibition of PIP5K1A assessed as residual activity at 10 uM relative to control
Brain = assay: AUClast in Swiss albino mouse brain at 10 mg/kg, po; format: ADME, organism-based; parameters: time 0 - last, dose 10 mg/kg, route oral; details: in vivo
Outline: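 Male Swiss Albino mice, single dose given intravenously (1 mg/kg) or orally (10 mg/kg). Drug measured in plasma and brain, with AUClast taken for each. The brain/plasma ratio is based on AUClast, and oral bioavailability is derived from the IV and PO plasma data.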

[10] = target: Receptor-type tyrosine-protein kinase FLT3 (Homo sapiens) (UniProt P36888); assay: Inhibition of FLT3 assessed as residual activity at 10 uM relative to control
[11] = target: Misshapen-like kinase 1 (Homo sapiens) (UniProt Q8N4C8); assay: Inhibition of MINK1 assessed as residual activity at 10 uM
[12] = target: T2, Ephrin type-B receptor 3 (Homo sapiens) (UniProt P54753); assay: Inhibition of EPHB3 assessed as residual activity at 10 uM relative to control; outline: as §1
T2 sequence (whole entry): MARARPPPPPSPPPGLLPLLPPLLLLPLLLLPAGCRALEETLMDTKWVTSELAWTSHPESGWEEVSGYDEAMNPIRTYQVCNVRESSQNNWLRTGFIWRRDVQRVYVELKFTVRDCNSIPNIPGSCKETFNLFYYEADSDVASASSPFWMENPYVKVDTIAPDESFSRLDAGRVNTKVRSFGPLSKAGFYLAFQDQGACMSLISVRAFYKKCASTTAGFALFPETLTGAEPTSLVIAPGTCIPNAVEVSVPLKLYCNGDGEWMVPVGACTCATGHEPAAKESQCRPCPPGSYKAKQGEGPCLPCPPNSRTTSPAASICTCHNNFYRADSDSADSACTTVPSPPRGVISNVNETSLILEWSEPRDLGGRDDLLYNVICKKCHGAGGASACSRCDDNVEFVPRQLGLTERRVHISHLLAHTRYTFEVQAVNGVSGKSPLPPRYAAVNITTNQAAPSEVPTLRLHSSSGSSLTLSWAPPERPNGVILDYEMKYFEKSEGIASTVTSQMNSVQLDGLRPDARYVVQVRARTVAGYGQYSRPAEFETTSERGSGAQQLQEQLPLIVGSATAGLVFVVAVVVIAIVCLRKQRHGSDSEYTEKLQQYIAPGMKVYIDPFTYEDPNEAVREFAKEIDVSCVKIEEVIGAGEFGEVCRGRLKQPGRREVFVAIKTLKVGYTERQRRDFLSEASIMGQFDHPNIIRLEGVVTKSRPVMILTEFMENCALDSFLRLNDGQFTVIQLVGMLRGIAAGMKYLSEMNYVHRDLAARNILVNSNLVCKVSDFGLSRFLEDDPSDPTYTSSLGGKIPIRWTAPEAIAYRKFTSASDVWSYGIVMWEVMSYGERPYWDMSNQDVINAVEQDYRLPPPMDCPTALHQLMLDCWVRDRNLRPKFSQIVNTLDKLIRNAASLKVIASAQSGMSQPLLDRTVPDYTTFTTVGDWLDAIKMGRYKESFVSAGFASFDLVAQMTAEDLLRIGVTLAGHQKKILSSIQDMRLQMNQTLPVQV

[13] = target: Epidermal growth factor receptor (Homo sapiens) (UniProt P04626+P00533+Q15303+P21860); assay: Inhibition of EGFR L747-T751del, Sins mutant assessed as residual activity at 10 uM relative to control; format: protein assay; outline: as §1
[14] = target: High affinity nerve growth factor receptor (Homo sapiens) (UniProt P04629); assay: Inhibition of TrkA assessed as residual activity at 1 uM
[15] = target: Tyrosine-protein kinase SYK (Homo sapiens) (UniProt P43405); assay: Inhibition of SYK assessed as residual activity at 1 uM
[16] = target: Platelet-derived growth factor receptor beta (Homo sapiens) (UniProt P09619); assay: Inhibition of PDGFRB assessed as residual activity at 10 uM relative to control
[17] = target: Serine/threonine-protein kinase DCLK1 (Homo sapiens) (UniProt O15075); assay: Inhibition of DCAMKL1 assessed as residual activity at 10 uM relative to control; outline: as §1
Chain of Serine/threonine-protein kinase DCLK1 (Homo sapiens) (O15075 whole entry): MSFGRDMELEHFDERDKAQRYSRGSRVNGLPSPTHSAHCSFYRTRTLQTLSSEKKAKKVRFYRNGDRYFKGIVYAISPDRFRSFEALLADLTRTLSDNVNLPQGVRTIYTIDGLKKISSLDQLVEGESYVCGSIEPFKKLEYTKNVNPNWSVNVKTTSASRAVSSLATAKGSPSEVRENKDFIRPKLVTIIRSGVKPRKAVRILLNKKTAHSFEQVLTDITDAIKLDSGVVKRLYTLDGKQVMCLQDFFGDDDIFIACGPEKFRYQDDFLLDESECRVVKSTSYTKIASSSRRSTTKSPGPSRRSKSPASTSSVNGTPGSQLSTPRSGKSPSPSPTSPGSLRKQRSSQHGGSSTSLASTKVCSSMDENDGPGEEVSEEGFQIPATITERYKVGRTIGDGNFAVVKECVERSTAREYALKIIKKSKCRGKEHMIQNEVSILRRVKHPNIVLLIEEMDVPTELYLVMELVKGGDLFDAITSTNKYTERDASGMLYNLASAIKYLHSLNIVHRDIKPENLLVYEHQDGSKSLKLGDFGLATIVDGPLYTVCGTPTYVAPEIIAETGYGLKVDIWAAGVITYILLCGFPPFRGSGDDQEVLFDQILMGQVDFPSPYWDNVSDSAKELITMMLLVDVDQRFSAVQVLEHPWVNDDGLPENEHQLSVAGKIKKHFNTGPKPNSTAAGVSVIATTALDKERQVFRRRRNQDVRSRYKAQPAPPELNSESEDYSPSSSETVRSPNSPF

Chain of Serine/threonine-protein kinase 32B (Homo sapiens) (Q9NY57 whole entry): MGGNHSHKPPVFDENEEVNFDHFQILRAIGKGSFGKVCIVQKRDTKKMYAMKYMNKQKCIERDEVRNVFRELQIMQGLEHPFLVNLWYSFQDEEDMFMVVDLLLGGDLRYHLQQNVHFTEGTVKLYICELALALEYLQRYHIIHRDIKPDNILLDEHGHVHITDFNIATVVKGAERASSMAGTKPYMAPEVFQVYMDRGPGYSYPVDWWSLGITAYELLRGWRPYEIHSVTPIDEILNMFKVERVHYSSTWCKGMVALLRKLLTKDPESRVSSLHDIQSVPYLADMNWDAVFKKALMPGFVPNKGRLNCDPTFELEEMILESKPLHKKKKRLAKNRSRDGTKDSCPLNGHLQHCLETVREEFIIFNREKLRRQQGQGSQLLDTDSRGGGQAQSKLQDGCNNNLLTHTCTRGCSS
Chain of Platelet-derived growth factor receptor beta (Homo sapiens) (P09619 whole entry): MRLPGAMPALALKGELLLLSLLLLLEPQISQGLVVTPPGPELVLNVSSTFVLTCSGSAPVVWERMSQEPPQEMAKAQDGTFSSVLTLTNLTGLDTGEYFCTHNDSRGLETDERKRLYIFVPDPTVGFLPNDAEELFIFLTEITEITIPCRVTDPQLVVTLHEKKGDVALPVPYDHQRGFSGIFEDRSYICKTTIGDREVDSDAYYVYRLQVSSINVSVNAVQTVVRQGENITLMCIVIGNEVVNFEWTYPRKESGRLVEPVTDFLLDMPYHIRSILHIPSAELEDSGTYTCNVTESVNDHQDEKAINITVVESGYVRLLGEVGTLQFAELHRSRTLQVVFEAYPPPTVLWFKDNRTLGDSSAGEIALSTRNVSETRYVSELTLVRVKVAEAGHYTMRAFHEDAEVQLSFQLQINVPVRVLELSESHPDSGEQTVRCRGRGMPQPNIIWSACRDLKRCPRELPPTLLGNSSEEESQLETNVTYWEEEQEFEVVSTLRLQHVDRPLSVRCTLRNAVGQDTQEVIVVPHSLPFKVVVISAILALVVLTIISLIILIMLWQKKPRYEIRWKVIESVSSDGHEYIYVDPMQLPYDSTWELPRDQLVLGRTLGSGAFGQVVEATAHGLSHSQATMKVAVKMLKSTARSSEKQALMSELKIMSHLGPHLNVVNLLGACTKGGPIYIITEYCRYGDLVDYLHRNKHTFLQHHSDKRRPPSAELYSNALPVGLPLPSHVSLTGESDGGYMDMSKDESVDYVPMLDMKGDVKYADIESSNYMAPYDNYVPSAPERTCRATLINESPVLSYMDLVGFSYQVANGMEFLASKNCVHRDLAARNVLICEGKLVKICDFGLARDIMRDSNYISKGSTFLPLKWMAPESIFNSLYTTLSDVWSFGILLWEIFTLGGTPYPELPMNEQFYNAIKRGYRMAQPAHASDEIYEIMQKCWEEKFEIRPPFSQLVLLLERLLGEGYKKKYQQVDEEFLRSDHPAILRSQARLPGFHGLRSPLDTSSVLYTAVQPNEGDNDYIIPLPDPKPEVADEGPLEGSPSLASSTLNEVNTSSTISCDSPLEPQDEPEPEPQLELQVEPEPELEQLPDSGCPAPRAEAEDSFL
Chain of Misshapen-like kinase 1 (Homo sapiens) (Q8N4C8 whole entry, looked up): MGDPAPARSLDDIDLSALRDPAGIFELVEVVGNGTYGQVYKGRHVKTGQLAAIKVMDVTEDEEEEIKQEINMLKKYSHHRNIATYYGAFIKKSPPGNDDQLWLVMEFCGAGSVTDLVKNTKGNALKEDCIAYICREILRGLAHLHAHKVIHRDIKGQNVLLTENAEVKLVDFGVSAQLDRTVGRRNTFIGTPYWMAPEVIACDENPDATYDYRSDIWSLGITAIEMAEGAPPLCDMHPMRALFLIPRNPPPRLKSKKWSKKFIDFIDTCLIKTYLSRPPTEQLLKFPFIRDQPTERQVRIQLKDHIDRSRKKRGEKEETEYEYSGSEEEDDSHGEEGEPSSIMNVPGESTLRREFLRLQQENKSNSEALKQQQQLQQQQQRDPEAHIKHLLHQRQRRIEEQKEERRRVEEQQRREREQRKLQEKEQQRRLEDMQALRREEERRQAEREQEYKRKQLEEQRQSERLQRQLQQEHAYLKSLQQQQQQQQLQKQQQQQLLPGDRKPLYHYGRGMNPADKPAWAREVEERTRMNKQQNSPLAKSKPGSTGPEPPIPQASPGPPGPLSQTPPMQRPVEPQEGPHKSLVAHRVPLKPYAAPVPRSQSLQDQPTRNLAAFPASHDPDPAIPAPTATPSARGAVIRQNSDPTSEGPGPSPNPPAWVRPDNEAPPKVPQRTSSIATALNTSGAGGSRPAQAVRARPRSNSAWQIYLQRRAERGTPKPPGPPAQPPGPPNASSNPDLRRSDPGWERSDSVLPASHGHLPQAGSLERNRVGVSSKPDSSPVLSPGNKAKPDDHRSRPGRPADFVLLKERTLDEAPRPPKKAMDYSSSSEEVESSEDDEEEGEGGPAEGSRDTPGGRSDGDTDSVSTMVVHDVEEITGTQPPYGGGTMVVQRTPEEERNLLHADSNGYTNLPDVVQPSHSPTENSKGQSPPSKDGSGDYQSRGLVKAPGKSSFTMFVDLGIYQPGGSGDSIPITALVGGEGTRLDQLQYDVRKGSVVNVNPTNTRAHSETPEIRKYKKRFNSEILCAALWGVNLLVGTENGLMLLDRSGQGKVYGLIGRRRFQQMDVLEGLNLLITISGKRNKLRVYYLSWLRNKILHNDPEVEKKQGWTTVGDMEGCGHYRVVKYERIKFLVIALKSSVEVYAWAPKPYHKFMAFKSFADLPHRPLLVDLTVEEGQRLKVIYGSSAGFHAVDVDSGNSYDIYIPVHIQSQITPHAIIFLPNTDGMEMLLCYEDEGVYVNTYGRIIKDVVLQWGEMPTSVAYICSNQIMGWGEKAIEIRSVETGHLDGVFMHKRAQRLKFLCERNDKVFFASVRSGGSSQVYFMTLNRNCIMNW
Chain of High affinity nerve growth factor receptor (Homo sapiens) (P04629 33-796 limits assumed): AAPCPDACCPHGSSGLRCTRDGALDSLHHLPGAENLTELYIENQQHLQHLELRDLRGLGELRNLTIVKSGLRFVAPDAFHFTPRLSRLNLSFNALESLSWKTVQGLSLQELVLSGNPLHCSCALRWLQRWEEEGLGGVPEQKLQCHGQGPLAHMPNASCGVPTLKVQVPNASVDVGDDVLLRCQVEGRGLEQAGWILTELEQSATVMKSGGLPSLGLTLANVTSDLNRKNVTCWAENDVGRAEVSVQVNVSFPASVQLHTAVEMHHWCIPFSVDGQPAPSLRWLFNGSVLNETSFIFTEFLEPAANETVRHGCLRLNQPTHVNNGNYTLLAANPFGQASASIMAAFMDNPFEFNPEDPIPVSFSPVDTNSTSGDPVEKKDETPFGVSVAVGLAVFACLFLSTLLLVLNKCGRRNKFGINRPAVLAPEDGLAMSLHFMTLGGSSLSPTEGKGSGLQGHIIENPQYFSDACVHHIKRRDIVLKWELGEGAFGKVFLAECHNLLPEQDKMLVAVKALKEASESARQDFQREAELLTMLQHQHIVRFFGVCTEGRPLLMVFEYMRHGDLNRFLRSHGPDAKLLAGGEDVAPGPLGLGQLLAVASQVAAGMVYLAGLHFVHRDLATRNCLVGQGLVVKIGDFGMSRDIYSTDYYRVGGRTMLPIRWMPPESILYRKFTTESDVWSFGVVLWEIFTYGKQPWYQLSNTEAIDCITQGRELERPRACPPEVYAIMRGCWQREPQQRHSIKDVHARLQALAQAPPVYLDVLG
Chain of Cyclin-dependent kinase 5 (Homo sapiens) (Q00535 whole entry, looked up): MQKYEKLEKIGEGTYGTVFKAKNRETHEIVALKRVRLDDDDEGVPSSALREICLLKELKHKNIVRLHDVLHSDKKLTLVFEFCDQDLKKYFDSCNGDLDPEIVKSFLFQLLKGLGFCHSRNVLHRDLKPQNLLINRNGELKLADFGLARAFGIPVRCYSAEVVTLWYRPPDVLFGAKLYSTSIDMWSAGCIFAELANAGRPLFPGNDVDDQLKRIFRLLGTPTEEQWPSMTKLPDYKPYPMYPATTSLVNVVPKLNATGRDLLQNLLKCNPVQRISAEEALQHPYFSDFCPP

Work on `O=C(Nc1cccnc1)c1cc(-c2ccnc(F)c2)ccc1OCc1ccccc1` yielded an Activity [1] of 79%, an Activity [2] of 40% and an Activity [3] of 70%. The Activity [4] was 46%, the Activity [5] was 103% and the Activity [6] was 47%. It also gave an Activity [7] of 65%, an Activity [8] of 50% and an Activity [9] of 73%. It also gave an AUClast (Brain) of 1539.4 ng·h/mL, an Activity [10] of 66% and an Activity [11] of 76%. For the same compound, the Activity [12] was 67%, the Activity [13] was 69% and the Activity [14] was 80%. For the same compound, the Activity [15] was 115%, the Activity [16] was 52% and the Activity [17] was 57%.
